The results in this text go back to ChEMBL document CHEMBL3526048, “In vitro metabolism of rivoglitazone, a novel peroxisome proliferator-activated receptor γ agonist, in rat, monkey, and human liver microsomes and freshly isolated hepatocytes” (Drug Metab Dispos, 2011).

Data set [1] can be described thus: Drug level in monkey hepatocytes treated with [14C]-rivoglitazone at 30 uM after 3 hrs by radio-HPLC/LC-MS/MS analysis in presence of UDPGA and UDPGA/SAM. Conditions: cynomolgus monkey.
Data set [2] is described as follows: Drug level in cynomolgus monkey liver microsomes treated with [14C]-rivoglitazone at 20 uM after 4 hrs by radio-HPLC/LC-MS/MS analysis in presence of UDPGA and UDPGA/SAM. Type of data set: ADME, Macaca fascicularis. The procedure, abridged:
(§1)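 Pooled male liver microsomes (1 mg/ml; rat from 94 Sprague-Dawley, monkey from 8 cynomolgus, human from 23 donors) were pretreated with alamethicin (50 μg/mg protein, 15 min, ice). Incubation with [¹⁴C]rivoglitazone (20 μM) in 100 mM Tris-HCl (pH 7.5), 10 mM MgCl₂, 5 mM UDPGA, with or without 2 mM SAM, 4 h at 37°C. Controls lacked UDPGA and SAM alone. Radio-HPLC and LC-MS analysis.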
Background: Liver microsomes are vesicles of endoplasmic reticulum, rich in cytochrome P450 enzymes.

The test system of data set [3] is Hepatocyte. The experiment in a line: Drug level in rat hepatocytes treated with [14C]-rivoglitazone at 30 uM after 3 hrs by radio-HPLC/LC-MS/MS analysis in presence of UDPGA and UDPGA/SAM. Type of data set: ADME, cell-based.
A short description of data set [4]: Retention time of the compound by LC-MS/MS analysis. Type of data set: physicochemical. In short, it runs like this: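 LC-MS/MS used a YMC-Pack ODS-A column (1.5 × 150 mm, 5 μm) at 30°C, 0.1 ml/min. Mobile phase was water and acetonitrile, each with 0.01% TFA. Gradient: 12→60% B over 30 min, →90% B over 5 min, hold 5 min. Detection was UV 220 nm with positive ESI Q-TOF (capillary 3300 V, cone 45 V), collision energy 20 eV and xenon as collision gas.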

The test system of data set [5] is Liver microsome. The data set can be described thus: Drug level in human liver microsomes treated with [14C]-rivoglitazone at 20 uM after 4 hrs by radio-HPLC/LC-MS/MS analysis in presence of UDPGA and UDPGA/SAM. Type of data set: ADME. The procedure, abridged: as §1
Data set [6] has as its target T1, UDP-glucuronosyltransferase 2B7 (Homo sapiens, UniProt P16662).
T1 sequence (P16662 whole entry): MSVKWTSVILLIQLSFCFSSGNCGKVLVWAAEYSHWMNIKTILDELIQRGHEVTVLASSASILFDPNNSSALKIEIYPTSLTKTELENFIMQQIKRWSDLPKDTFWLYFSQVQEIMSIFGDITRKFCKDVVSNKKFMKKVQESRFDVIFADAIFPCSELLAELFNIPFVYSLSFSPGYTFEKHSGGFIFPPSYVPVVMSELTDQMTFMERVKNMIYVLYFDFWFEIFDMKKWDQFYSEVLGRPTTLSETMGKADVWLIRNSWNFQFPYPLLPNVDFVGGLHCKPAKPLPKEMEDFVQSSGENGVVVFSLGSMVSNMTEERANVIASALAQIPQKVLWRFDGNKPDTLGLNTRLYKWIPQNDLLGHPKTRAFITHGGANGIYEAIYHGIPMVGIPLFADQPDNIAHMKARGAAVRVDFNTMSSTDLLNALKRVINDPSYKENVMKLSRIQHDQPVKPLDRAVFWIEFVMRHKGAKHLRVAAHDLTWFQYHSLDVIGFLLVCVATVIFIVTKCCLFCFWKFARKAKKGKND
The data set can be described thus: Activity of human UGT2B7 expressed in microsomes isolated from baculovirus infected insect cell assessed as enzyme-mediated compound formation treated with [14C]-rivoglitazone at 20 uM after 4 hrs by radio-HPLC/LC-MS/MS analysis in presence of NADPH-generating system/SAM. Type of data set: ADME.

For data set [7], the system named is Hepatocyte. The experiment in a line: Drug level in human hepatocytes treated with [14C]-rivoglitazone at 30 uM after 3 hrs by radio-HPLC/LC-MS/MS analysis in presence of UDPGA and UDPGA/SAM. Type of data set: ADME, cell-based.
In data set [8] the test system is Liver microsome. The data set can be described thus: Drug level in Sprague-Dawley rat liver microsomes treated with [14C]-rivoglitazone at 20 uM after 4 hrs by radio-HPLC/LC-MS/MS analysis in presence of UDPGA and UDPGA/SAM. Type of data set: ADME. In short, it runs like this: as §1
The target of data set [9] is T2, UDP-glucuronosyltransferase 1A3 (Homo sapiens, UniProt P35503).
T2 sequence (P35503 whole entry): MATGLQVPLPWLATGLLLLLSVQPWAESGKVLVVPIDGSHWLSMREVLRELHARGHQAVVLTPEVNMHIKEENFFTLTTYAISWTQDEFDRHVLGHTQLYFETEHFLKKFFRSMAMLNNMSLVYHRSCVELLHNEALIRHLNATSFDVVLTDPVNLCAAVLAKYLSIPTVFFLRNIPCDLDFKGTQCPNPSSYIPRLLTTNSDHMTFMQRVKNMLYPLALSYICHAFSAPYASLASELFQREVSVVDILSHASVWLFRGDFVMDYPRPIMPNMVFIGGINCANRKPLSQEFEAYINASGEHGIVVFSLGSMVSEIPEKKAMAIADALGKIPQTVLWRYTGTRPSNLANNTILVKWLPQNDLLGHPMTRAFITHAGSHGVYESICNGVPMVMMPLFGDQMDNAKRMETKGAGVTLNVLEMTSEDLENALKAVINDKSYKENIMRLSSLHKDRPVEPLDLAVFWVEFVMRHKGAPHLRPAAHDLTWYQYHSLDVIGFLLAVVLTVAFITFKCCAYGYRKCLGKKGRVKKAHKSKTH
The data set can be described thus: Activity of human UGT1A3 expressed in microsomes isolated from baculovirus infected insect cell assessed as enzyme-mediated compound formation treated with [14C]-rivoglitazone at 20 uM after 4 hrs by radio-HPLC/LC-MS/MS analysis in presence of NADPH-generating system/SAM. Type of data set: ADME.

Data set [10] relates to Hepatocyte. The experiment in a line: Drug level in human hepatocytes treated with [14C]-rivoglitazone at 30 uM after 3 hrs by radio-HPLC/LC-MS/MS analysis. Type of data set: ADME, cell-based. The procedure, abridged:
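Freshly isolated hepatocytes were suspended in HBSS at 2×10^6 viable cells/ml; trypan-blue viability was rat 88%, monkey 91 and 94%, human 66, 73 and 81%. Donors were rat (7 weeks, 170 g) and two male cynomolgus monkeys. Cells were incubated with [¹⁴C]rivoglitazone (30 μM) for 3 h at 37°C under 95% O₂/5% CO₂. Acetonitrile stop, sonication, samples pooled per species, supernatant analysed by radio-HPLC and LC-MS.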

Data set [11] can be described thus: Drug level in monkey hepatocytes treated with [14C]-rivoglitazone at 30 uM after 3 hrs by radio-HPLC/LC-MS/MS analysis. Conditions: cynomolgus monkey.
Data set [12] relates to Hepatocyte. The data set can be described thus: Drug level in rat hepatocytes treated with [14C]-rivoglitazone at 30 uM after 3 hrs by radio-HPLC/LC-MS/MS analysis. Type of data set: ADME, cell-based.
Data set [13] is described as follows: Drug level in cynomolgus monkey liver microsomes treated with [14C]-rivoglitazone at 20 uM after 2 to 4 hrs by radio-HPLC/LC-MS/MS analysis in presence of NADPH-generating system/SAM and UDPGA/SAM. Type of data set: ADME, Macaca fascicularis.
In data set [14] the test system is Liver microsome. The data set can be described thus: Drug level in human liver microsomes treated with [14C]-rivoglitazone at 20 uM after 2 to 4 hrs by radio-HPLC/LC-MS/MS analysis in presence of NADPH-generating system/SAM and UDPGA/SAM. Type of data set: ADME.
Data set [15] relates to Liver microsome. The data set can be described thus: Drug level in Sprague-Dawley rat liver microsomes treated with [14C]-rivoglitazone at 20 uM after 2 to 4 hrs by radio-HPLC/LC-MS/MS analysis in presence of NADPH-generating system/SAM and UDPGA/SAM. Type of data set: ADME.
Data set [16] relates to Liver microsome. The data set can be described thus: Drug level in Sprague-Dawley rat liver microsomes treated with [14C]-rivoglitazone at 20 uM after 2 hrs by radio-HPLC/LC-MS/MS analysis in presence of NADPH-generating system/SAM. Type of data set: ADME. In short, it runs like this: (§2)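 Pooled male liver microsomes (1 mg/ml protein; rat from 94 Sprague-Dawley, monkey from 8 cynomolgus, human from 23 donors) were incubated with [¹⁴C]rivoglitazone (20 μM). Buffer: 10 mM potassium phosphate (pH 7.4). Cofactors: NADPH-generating system (2 mM NADP⁺, 20 mM G6P, 2 U/ml G6PDH, 10 mM MgCl₂), with or without 2 mM SAM. Incubation 2 h at 37°C with shaking; controls lacked NADPH system and SAM alone. Acetonitrile stop, radio-HPLC plus LC-MS.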

Data set [17] relates to Hepatocyte. The data set can be described thus: Drug level in rat hepatocytes treated with [14C]-rivoglitazone at 30 uM after 3 hrs by radio-HPLC/LC-MS/MS analysis in presence of NADPH-generating system/SAM. Type of data set: ADME, cell-based.
The nature of data set [18]: Drug level in cynomolgus monkey liver microsomes treated with [14C]-rivoglitazone at 20 uM after 2 hrs by radio-HPLC/LC-MS/MS analysis in presence of NADPH-generating system/SAM. Type of data set: ADME, Macaca fascicularis. In short, it runs like this: as §2
Data set [19] has as its system Hepatocyte (Macaca fascicularis). The experiment in a line: Drug level in monkey hepatocytes treated with [14C]-rivoglitazone at 30 uM after 3 hrs by radio-HPLC/LC-MS/MS analysis in presence of NADPH-generating system/SAM. Conditions: cynomolgus monkey.
The subject of data set [20] is Hepatocyte. The experiment in a line: Drug level in human hepatocytes treated with [14C]-rivoglitazone at 30 uM after 3 hrs by radio-HPLC/LC-MS/MS analysis in presence of NADPH-generating system/SAM. Type of data set: ADME, cell-based.
In data set [21] the test system is Liver microsome. The data set can be described thus: Drug level in human liver microsomes treated with [14C]-rivoglitazone at 20 uM after 2 hrs by radio-HPLC/LC-MS/MS analysis in presence of NADPH-generating system/SAM. Type of data set: ADME. The procedure, abridged: as §2

`COc1ccc2nc(COc3ccc(CC(SC(=O)N[C@@H]4O[C@H](C(=O)O)[C@@H](O)[C@H](O)[C@H]4O)C(=O)O)cc3)n(C)c2c1` (stereo not given in full): the Drug metabolism entry (in data set [1]; in data set [2]; in the data set with Hepatocyte [3]; in the data set on Liver microsome [5]; in data set [6]; in the data set with Hepatocyte [7]) was “metabolite_detected” each time. The Drug metabolism result (in the data set with Liver microsome [8]; in data set [9]) was “metabolite_detected” throughout. In addition, the Retention_time in data set [4] turned out to be 17.3 min.
With `Cn1c(COc2ccc(CC3SC(=O)NC3=O)cc2)nc2ccc(OS(=O)(=O)O)cc21` (stereo not given), the Retention_time in data set [4] was 18.9 min. Further, the Drug metabolism result (with Hepatocyte [10]; in [11]; in the data set on Hepatocyte [12]) was “metabolite_detected” in each case.
Consider `COc1ccc2nc(COc3ccc(CC(SC)C(=O)O)cc3)n(C)c2c1` (stereo not given), for which the Drug metabolism entry (in data set [13]; with Liver microsome [14]; in the data set on Liver microsome [15]) was “metabolite_detected” in each case. The compound also came in with a Retention_time in [4] of 24.2 min.
Consider `COc1ccc2nc(COc3ccc(CC(SC)C(N)=O)cc3)n(C)c2c1` (stereo not given), for which the Drug metabolism entry (in the data set on Liver microsome [16]; in the data set with Hepatocyte [17]; in data set [18]; in [19]; with Hepatocyte [20]; in the data set on Liver microsome [21]) was “metabolite_detected” each time. The Retention_time in data set [4] is given as 20.4 min.
As to `COc1ccc2nc(COc3ccc(CC(SSCC(N)C(=O)O)C(=O)O)cc3)n(C)c2c1` (stereo not given), the Retention_time in data set [4] was determined as 17.1 min. Further, in the data set on Hepatocyte [10], the Drug metabolism entry is “metabolite_detected”.
As to `COc1ccc2nc(COc3ccc(CC4SC(=O)N([C@@H]5O[C@H](C(=O)O)[C@@H](O)[C@H](O)[C@H]5O)C4=O)cc3)n(C)c2c1` (stereo not given in full), the Drug metabolism entry (in data set [1]; in [2]; in the data set with Hepatocyte [3]; in the data set with Liver microsome [5]; in [6]; in the data set with Hepatocyte [7]) was “metabolite_detected” throughout. Moreover, the Drug metabolism entry (in the data set on Liver microsome [8]; in [9]) was “metabolite_detected” throughout. In data set [4], this compound returned a Retention_time of 19.8 min.
